Calls of active or inactive are those of the source. No cut-off for these calls is given here.

Series [1] in a line: Inhibition of PI3K.
For series [2], the system named is U-87MG ATCC. Nature of the series: Antitumor activity against human U87MG cells xenografted in nude mouse assessed as tumor growth inhibition at 3 mg/kg, iv once weekly. The format is functional, organism-based. The arrangement: dose 3 mg/kg. Put shortly: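 U87MG glioma xenografts in nude mice were staged and randomized (n = 10). Dosing was iv once weekly in D5W (days 0, 6 or days 0, 6, 13), with vehicle controls. Tumor volume was measured twice weekly.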

For series [3], the target named is Serine/threonine-protein kinase mTOR (Homo sapiens) (UniProt P42345). As to the kind of experiment: Inhibition of mTOR.
Series [4] is described as follows: Stability in mouse plasma assessed as compound remaining after 120 mins relative to basal level. The format is ADME, cell-free. The conditions noted are these: read-out: Stability. Put shortly: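 Compound was incubated in heparinized plasma at 37 °C for 2 h. Samples taken at various time points were quenched with acetonitrile, dried under nitrogen and reconstituted in methanol/water 20:80. Intact compound was quantified by LC/MS.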

The test system of series [5] is Plasma. Nature of the series: Stability in mouse plasma in presence of esterase inhibitor sodium fluoride. The format is ADME, cell-free. Put shortly:
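Compound was incubated in nude mouse plasma or whole blood at 37 °C for 2 h, with heparin or sodium fluoride/EDTA as anticoagulant. Time-point samples were quenched with acetonitrile, dried, reconstituted and analysed by LC/MS for parent and hydrolysis products.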

The subject of series [6] is Plasma. Nature of the series: Stability in mouse plasma after 5 hrs. The format is ADME, cell-free.
The subject of series [7] is Plasma. As to the kind of experiment: Stability in rat plasma after 5 hrs. Format: ADME, cell-free.
The test system of series [8] is Plasma. As to the kind of experiment: Stability in human plasma after 5 hrs. The format is ADME, cell-free.
Series [9] can be described thus: Solubility at pH 7.4. Format: physicochemical. To be noted: buffer.
The test system of a further series is A498. Nature of the series: Antitumor activity against human A498 cells xenografted in nude mouse assessed as tumor growth inhibition at 25 mg/kg, iv once weekly.
Series [10] relates to U-87MG ATCC. Nature of the series: Antitumor activity against human U87MG cells xenografted in nude mouse assessed as inhibition of S6K phosphorylation at 10 mg/kg, iv administered as single dose measured after 2 hrs. The arrangement: dose 10 mg/kg. Format: functional, organism-based.
Series [11] concerns U-87MG ATCC. As to the kind of experiment: Antitumor activity against human U87MG cells xenografted in nude mouse assessed as inhibition of AKT S473 phosphorylation at 10 mg/kg, iv administered as single dose measured after 2 hrs. Format: functional, organism-based. More on the design: dose 10 mg/kg. The essentials: (§1)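 Nude mice bearing U87MG tumors got a single iv dose. Tumors were excised 2 h later and analysed by Western blot for phosphoproteins (AKT S473, T308) against vehicle-treated controls.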

Series [12] is described as follows: Solubility in water. The format is physicochemical. To be noted: buffer.
The test system of series [13] is U-87MG ATCC. As to the kind of experiment: Antitumor activity against human U87MG cells xenografted in nude mouse assessed as inhibition of AKT T308 phosphorylation at 10 mg/kg, iv administered as single dose measured after 2 hrs. The format is functional, organism-based. More on the design: dose 10 mg/kg. Put shortly: as §1
The test system of the next series is HT-29. As to the kind of experiment: Antitumor activity against human HT-29 cells xenografted in nude mouse assessed as tumor growth inhibition at 5 mg/kg, iv once weekly. Format: functional, organism-based. The arrangement: dose 5 mg/kg. Put shortly: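 HT29 cells from ATCC, cultured by standard methods, grown as tumors in nude mice and randomized into groups (n = 10). Agent formulated in 5% dextrose in water and given iv once weekly. Vehicle-dosed controls. Tumor growth was monitored and analyzed as previously described.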

For the compound `COC[C@H]1OC(=O)/C(=C\N(C)CCCN(C)C)C2=C(O)C(=O)C3=C([C@H](OC(C)=O)C[C@]4(C)[C@@H](OC(=O)CCC(=O)O[C@@H]5CC[C@@H](C[C@@H](C)[C@@H]6CC(=O)[C@H](C)/C=C(\C)[C@@H](O)[C@@H](OC)C(=O)[C@H](C)C[C@H](C)/C=C/C=C/C=C(\C)[C@@H](OC)C[C@@H]7CC[C@@H](C)[C@@](O)(O7)C(=O)C(=O)N7CCCC[C@H]7C(=O)O6)C[C@H]5OC)CC[C@@H]34)[C@]21C`, the inhibition entry in series [1] and in series [3] was “inactive” in each case. Besides, the result in the series on U-87MG ATCC [2] was Active. For the same compound, in series [4], the remaining at 2 h is 15%. The Stability entry with Plasma [5] is given as “Stable”.

As to `C=CCN(/C=C1\C(=O)O[C@H](COC)[C@@]2(C)C1=C(O)C(=O)C1=C2[C@H](OC(C)=O)C[C@]2(C)[C@@H](OC(=O)CCCCCCC(=O)O[C@H]3CC[C@H](C[C@@H](C)[C@@H]4CC(=O)[C@H](C)/C=C(\C)[C@@H](O)[C@@H](OC)C(=O)[C@H](C)C[C@H](C)/C=C/C=C/C=C(\C)[C@@H](OC)C[C@@H]5CC[C@@H](C)[C@@](O)(O5)C(=O)C(=O)N5CCCC[C@H]5C(=O)O4)CC3)CC[C@@H]12)CC=C`, the Stability entry in the series on Plasma [6], in the series with Plasma [7] and with Plasma [8] was “Stable” in each case. Also, the inhibition entry in series [1] and in series [3] was “inactive” throughout.

`C=CCN(/C=C1\C(=O)O[C@H](COC)[C@@]2(C)C1=C(O)C(=O)C1=C2[C@H](OC(C)=O)C[C@]2(C)[C@@H](OC(=O)CCCCCCC(=O)O[C@@H]3CC[C@@H](C[C@@H](C)[C@@H]4CC(=O)[C@H](C)/C=C(\C)[C@@H](O)[C@@H](OC)C(=O)[C@H](C)C[C@H](C)/C=C/C=C/C=C(\C)[C@@H](OC)C[C@@H]5CC[C@@H](C)[C@@](O)(O5)C(=O)C(=O)N5CCCC[C@H]5C(=O)O4)C[C@H]3OC)CC[C@@H]12)CC=C`: the Stability entry with Plasma [6], in the series with Plasma [7] and in the series with Plasma [8] was “Stable” in each case. Also, the inhibition result in series [1] and in series [3] was “inactive” each time.

Turning to `COC[C@H]1OC(=O)/C(=C\N(C)CCCN(C)C)C2=C(O)C(=O)C3=C([C@H](OC(C)=O)C[C@]4(C)[C@@H](OC(=O)CCCCC(=O)O[C@@H]5CC[C@@H](C[C@@H](C)[C@@H]6CC(=O)[C@H](C)/C=C(\C)[C@@H](O)[C@@H](OC)C(=O)[C@H](C)C[C@H](C)/C=C/C=C/C=C(\C)[C@@H](OC)C[C@@H]7CC[C@@H](C)[C@@](O)(O7)C(=O)C(=O)N7CCCC[C@H]7C(=O)O6)C[C@H]5OC)CC[C@@H]34)[C@]21C`, the inhibition entry in series [1] and in [3] was “inactive” in each case. Also, in the series on U-87MG ATCC [2], the result was Active. Besides, the remaining at 2 h in series [4] is 4%. Further, the Stability entry with Plasma [5] is recorded as “Stable”.

Turning to `COC[C@H]1OC(=O)/C(=C\N(C)CCCN(C)C)C2=C(O)C(=O)C3=C([C@H](OC(C)=O)C[C@]4(C)[C@@H](OC(=O)CCCCCCC(=O)O[C@H]5CC[C@H](C[C@@H](C)[C@@H]6CC(=O)[C@H](C)/C=C(\C)[C@@H](O)[C@@H](OC)C(=O)[C@H](C)C[C@H](C)/C=C/C=C/C=C(\C)[C@@H](OC)C[C@@H]7CC[C@@H](C)[C@@](O)(O7)C(=O)C(=O)N7CCCC[C@H]7C(=O)O6)CC5)CC[C@@H]34)[C@]21C`, the inhibition entry in [1] and in [3] was “inactive” in each case.

The compound `C=CCN(/C=C1\C(=O)O[C@H](COC)[C@@]2(C)C1=C(O)C(=O)C1=C2[C@H](OC(C)=O)C[C@]2(C)[C@@H](O)CC[C@@H]12)CC=C` yielded a solubility in [9] above 100 µg/mL.

For the compound `CO[C@H]1C[C@@H]2CC[C@@H](C)[C@@](O)(O2)C(=O)C(=O)N2CCCC[C@H]2C(=O)O[C@H]([C@H](C)C[C@@H]2CC[C@@H](O)[C@H](OC)C2)CC(=O)[C@H](C)/C=C(\C)[C@@H](O)[C@@H](OC)C(=O)[C@H](C)C[C@H](C)/C=C/C=C/C=C/1C` [SIROLIMUS], the result in the series with A498 and in the series with U-87MG ATCC [10] was Active. In addition, the result in the series on U-87MG ATCC [11] and in the series on U-87MG ATCC [13] was inactive. Moreover, in [12], the solubility entry was “Insoluble”.

Take `COC[C@H]1OC(=O)/C(=C\N(C)CCCN(C)C)C2=C(O)C(=O)C3=C([C@H](OC(C)=O)C[C@]4(C)[C@@H](O)CC[C@@H]34)[C@]21C`: the outcome with HT-29 was inactive. The compound further came in with a solubility in [9] above 10000 µg/mL.

Values taken from ChEMBL document CHEMBL1156776, “Hybrid inhibitors of phosphatidylinositol 3-kinase (PI3K) and the mammalian target of rapamycin (mTOR): design, synthesis, and superior antitumor activity of novel wortmannin-rapamycin conjugates” (J Med Chem, 2010).
